# Laboratory results taken from ChEMBL document CHEMBL1921799, “Computationally-guided optimization of a docking hit to yield catechol diethers as potent anti-HIV agents” (J Med Chem, 2011).
# Columns and labels:
# MT2 [1] = test: Cytotoxicity against human MT2 cells infected with HIV1 3B by MTT assay; format: cell-based
# [2] = system: Human immunodeficiency virus 1; test: Antiviral activity against Human immunodeficiency virus 1 3B infected in human MT2 cells assessed as protection against viral infection by MTT assay; format: functional, organism-based
# Summary of the method: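 HIV-1 (IIIB or variant strains) infected into MT-2 human T-cells. The MTT colorimetric read-out measured cell viability. […] Antiviral curves used triplicate samples at each concentration, and a cytotoxicity (CC50) curve on MT-2 growth was run at the same time.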
# [3] = system: Human immunodeficiency virus 1; test: Antiviral activity against Human immunodeficiency virus 1 NL4.3 infected in human MT2 cells assessed as inhibition of viral infection; format: functional, organism-based; details: Human immunodeficiency virus 1, NL4.3, MT2
# Summary of the method: (§1)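 HIV-1 (IIIB or variant strains) infected into MT-2 human T-cells. The MTT colorimetric read-out measured cell viability. Antiviral curves used triplicate samples at each concentration, and a cytotoxicity (CC50) curve on MT-2 growth was run at the same time.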
# [4] = system: Human immunodeficiency virus 1; test: Antiviral activity against Human immunodeficiency virus 1 NL4.3 reverse transcriptase Y181C mutant infected in human MT2 cells assessed as inhibition of viral infection; format: functional, organism-based; details: Human immunodeficiency virus 1, NL4.3, MT2; summary of the method: as §1
# [5] = system: Human immunodeficiency virus 1; test: Antiviral activity against Human immunodeficiency virus 1 NL4.3 reverse transcriptase K103N and Y181C double mutant infected in human MT2 cells assessed as inhibition of viral infection; format: functional, organism-based; details: Human immunodeficiency virus 1, NL4.3, MT2; summary of the method: as §1
# MT2 [6] = test: (§2) Cytotoxicity against human MT2 cells infected with HIV1 NL4.3 by MTT assay; format: cell-based; details: mt2
# [7] = as §2; format: cell-based; details: MT2 cells infected with HIV1 NL4.3
# [8] = system: Human immunodeficiency virus 1; test: Ratio of EC50 for Human immunodeficiency virus 1 NL4.3 reverse transcriptase Y181C mutant to EC50 for Human immunodeficiency virus 1 NL4.3 expressing wild type reverse transcriptase; format: functional
# [9] = system: Human immunodeficiency virus 1; test: Ratio of EC50 for Human immunodeficiency virus 1 NL4.3 reverse transcriptase K103N and Y181C double mutant to EC50 for Human immunodeficiency virus 1 NL4.3 expressing wild type reverse transcriptase; format: functional
# [10] = system: Human immunodeficiency virus 1; test: Antiviral activity against Human immunodeficiency virus 1 NL4.3 infected in human MT4 cells assessed as inhibition of viral infection; format: functional, organism-based; details: Human immunodeficiency virus 1, NL4.3, MT4
# [11] = system: Human immunodeficiency virus 1; test: Antiviral activity against Human immunodeficiency virus 1 NL4.3 reverse transcriptase Y181C mutant infected in human MT4 cells assessed as inhibition of viral infection; format: functional, organism-based; details: Human immunodeficiency virus 1, NL4.3, MT4
# [12] = system: Human immunodeficiency virus 1; test: Antiviral activity against Human immunodeficiency virus 1 NL4.3 reverse transcriptase K103N and Y181C double mutant infected in human MT4 cells assessed as inhibition of viral infection; format: functional, organism-based; details: Human immunodeficiency virus 1, NL4.3, MT4
# [13] = Cytotoxicity against human MT4 cells infected with HIV1 NL4.3 by MTT assay; format: cell-based
Compound,CC50 (MT2 [1]),EC50 [2],EC50 [3],EC50 [4],EC50 [5],CC50 (MT2 [6]),also measured
Cc1ccc(OCCn2ccc(=O)[nH]c2=O)c(Cc2ccccc2)c1,72000 nM,4800 nM,,,,,
O=c1ccn(CCOc2cc(Cl)cc(Cl)c2Oc2ccccc2Cl)c(=O)[nH]1,13000 nM,830 nM,,,,,
O=c1ccn(CCOc2ccc(Cl)cc2Cc2ccccc2)c(=O)[nH]1,23000 nM,1200 nM,,,,,
O=c1ccn(CCOc2ccc(Cl)cc2Cc2ccccc2Cl)c(=O)[nH]1,28000 nM,620 nM,,,,,
O=c1ccn(CCOc2ccc(Cl)cc2Cc2cccc(Cl)c2)c(=O)[nH]1,11000 nM,1500 nM,,,,,
O=c1ccn(CCOc2ccc(Cl)cc2Cc2ccc(Cl)cc2Cl)c(=O)[nH]1,88000 nM,2900 nM,,,,,
O=c1ccn(CCOc2ccc(Cl)cc2Cc2cc(Cl)cc(Cl)c2)c(=O)[nH]1,10000 nM,1300 nM,,,,,
O=c1ccn(CCOc2ccc(Cl)cc2Cc2cc(Cl)ccc2Cl)c(=O)[nH]1,15000 nM,380 nM,,,,,
O=c1ccn(CCOc2ccc(Cl)cc2Cc2c(Cl)cccc2Cl)c(=O)[nH]1,49000 nM,310 nM,,,,,
Cc1cn(CCOc2ccc(Cl)cc2Cc2ccccc2)c(=O)[nH]c1=O,22000 nM,2400 nM,,,,,
O=c1[nH]c(=O)n(CCOc2ccc(Cl)cc2Cc2ccccc2)cc1F,27000 nM,2500 nM,,,,,
O=c1[nH]c(=O)n(CCOc2ccc(Cl)cc2Cc2ccccc2)cc1Cl,21000 nM,2200 nM,,,,,
O=c1ccn(CCOc2cc(Cl)ccc2Cc2ccccc2Cl)c(=O)[nH]1,12000 nM,410 nM,,,,,
N#Cc1cc(C#N)cc(Oc2cc(Cl)ccc2OCCn2ccc(=O)[nH]c2=O)c1,80000 nM,140 nM,140 nM,21000 nM,2200 nM,77000 nM,
N#Cc1cccc(Cl)c1Oc1cc(Cl)ccc1OCCn1ccc(=O)[nH]c1=O,50000 nM,120 nM,,,,,
N#Cc1cc(Cl)cc(Oc2cc(Cl)ccc2OCCn2ccc(=O)[nH]c2=O)c1,33000 nM,90 nM,90 nM,6700 nM,1200 nM,32000 nM,
N#Cc1ccc(Cl)c(Oc2ccc(Cl)cc2OCCn2ccc(=O)[nH]c2=O)c1,60000 nM,100 nM,,,,,
N#Cc1cc(C#N)cc(Oc2ccc(Cl)cc2OCCn2ccc(=O)[nH]c2=O)c1,> 100000 nM,46 nM,,,,,
N#Cc1cc(Cl)cc(Oc2ccc(Cl)cc2OCCn2ccc(=O)[nH]c2=O)c1,,14 nM,14 nM,520 nM,1700 nM,,CC50 [7]: > 100000 nM
N#Cc1cc(Cl)cc(Oc2ccc(Cl)cc2OCCn2cc(F)c(=O)[nH]c2=O)c1,17000 nM,13 nM,13 nM,620 nM,1700 nM,13000 nM,

Compound,CC50 (MT2 [1]),EC50 [2],EC50 [3],EC50 [4],EC50 [5],CC50 (MT2 [6]),also measured
N#Cc1cc(Cl)cc(Oc2ccc(Cl)cc2OCCn2cc(Cl)c(=O)[nH]c2=O)c1,31000 nM,17 nM,17 nM,240 nM,570 nM,21000 nM,Ratio EC50 [8]: 14; Ratio EC50 [9]: 34
N#Cc1cc(Cl)cc(Oc2ccc(C#N)cc2OCCn2ccc(=O)[nH]c2=O)c1,> 100000 nM,6000 nM,,,,,
N#Cc1cc(Cl)cc(Oc2ccc(C#N)cc2OCCn2cc(Cl)c(=O)[nH]c2=O)c1,94000 nM,5300 nM,,,,,
N#Cc1ccc(Oc2ccccc2Cl)c(OCCn2ccc(=O)[nH]c2=O)c1,> 100000 nM,270 nM,,,,,
N#Cc1ccc(Oc2cc(Cl)ccc2Cl)c(OCCn2ccc(=O)[nH]c2=O)c1,71000 nM,43 nM,43 nM,920 nM,2800 nM,59000 nM,
N#Cc1ccc(Oc2cc(Cl)cc(Cl)c2)c(OCCn2ccc(=O)[nH]c2=O)c1,> 100000 nM,20 nM,20 nM,800 nM,> 43000 nM,> 61000 nM,
N#C/C=C/c1cccc(Oc2ccc(C#N)cc2OCCn2ccc(=O)[nH]c2=O)c1,> 100000 nM,15 nM,15 nM,980 nM,8000 nM,> 90000 nM,
N#C/C=C/c1cccc(Oc2ccc(Cl)cc2OCCn2ccc(=O)[nH]c2=O)c1,19000 nM,5 nM,5 nM,370 nM,1600 nM,22000 nM,
N#C/C=C/c1cc(Cl)cc(Oc2ccc(Cl)cc2OCCn2ccc(=O)[nH]c2=O)c1,10000 nM,0.055 nM,0.055 nM,49 nM,220 nM,10000 nM,
N#C/C=C/c1cc(F)cc(Oc2ccc(Cl)cc2OCCn2ccc(=O)[nH]c2=O)c1,48000 nM,3.2 nM,3.2 nM,150 nM,900 nM,48000 nM,
N#C/C=C/c1cc(F)cc(Oc2ccc(F)cc2OCCn2ccc(=O)[nH]c2=O)c1,45000 nM,0.32 nM,0.32 nM,16 nM,85 nM,45000 nM,
CNc1ccc(Oc2cc(Cl)cc(/C=C/C#N)c2)c(OCCn2ccc(=O)[nH]c2=O)c1,30000 nM,20 nM,20 nM,2800 nM,,30000 nM,
N#Cc1cc(F)c(Oc2ccccc2Cl)c(OCCn2ccc(=O)[nH]c2=O)c1,> 100000 nM,160 nM,,,,,
COCCOc1cccc(Oc2ccc(C#N)cc2OCCn2ccc(=O)[nH]c2=O)c1,> 100000 nM,540 nM,,,,,
N#Cc1ccc(Oc2cccc(OCCCO)c2)c(OCCn2ccc(=O)[nH]c2=O)c1,> 100000 nM,1800 nM,,,,,
Cc1cc(C)cc(Oc2c(CSCc3ccco3)c(C)[nH]c(=O)c2I)c1,,,1 nM,,,,
O=C1Nc2ccc(Cl)cc2[C@@](C#CC2CC2)(C(F)(F)F)O1 [EFAVIRENZ],,,,,,,EC50 [10]: 1.4 nM; EC50 [11]: 2 nM; EC50 [12]: 37 nM
Cc1cc(C#N)cc(C)c1Oc1nc(Nc2ccc(C#N)cc2)nc(N)c1Br [ETRAVIRINE],,,,,,,EC50 [11]: 7 nM; EC50 [12]: 4 nM
Cc1ccnc2c1NC(=O)c1cccnc1N2C1CC1 [NEVIRAPINE],,,,> 100000 nM,> 100000 nM,,EC50 [10]: 81 nM; EC50 [11]: > 10000 nM; EC50 [12]: > 10000 nM; CC50 [7]: > 100000 nM
Cc1cc(/C=C/C#N)cc(C)c1Nc1ccnc(Nc2ccc(C#N)cc2)n1 [RILPIVIRINE],,,,,,> 1000 nM,CC50 [13]: 8000 nM; EC50 [10]: 0.4 nM; EC50 [12]: 1 nM
